For series [1], the system named is LPS-treated BV2 microglial cells. The conditions noted are these: 15 μmol; cited from earlier work.
For series [2] the following is noted: named as a side effect restricting use; cited from earlier work.
The conditions of series [3]: named as a side effect restricting use; cited from earlier work. The source holds these as a separate data set.
Series [4] concerns the target T1, sEH (Homo sapiens, UniProt P34913).
T1 sequence (P34913 1-555): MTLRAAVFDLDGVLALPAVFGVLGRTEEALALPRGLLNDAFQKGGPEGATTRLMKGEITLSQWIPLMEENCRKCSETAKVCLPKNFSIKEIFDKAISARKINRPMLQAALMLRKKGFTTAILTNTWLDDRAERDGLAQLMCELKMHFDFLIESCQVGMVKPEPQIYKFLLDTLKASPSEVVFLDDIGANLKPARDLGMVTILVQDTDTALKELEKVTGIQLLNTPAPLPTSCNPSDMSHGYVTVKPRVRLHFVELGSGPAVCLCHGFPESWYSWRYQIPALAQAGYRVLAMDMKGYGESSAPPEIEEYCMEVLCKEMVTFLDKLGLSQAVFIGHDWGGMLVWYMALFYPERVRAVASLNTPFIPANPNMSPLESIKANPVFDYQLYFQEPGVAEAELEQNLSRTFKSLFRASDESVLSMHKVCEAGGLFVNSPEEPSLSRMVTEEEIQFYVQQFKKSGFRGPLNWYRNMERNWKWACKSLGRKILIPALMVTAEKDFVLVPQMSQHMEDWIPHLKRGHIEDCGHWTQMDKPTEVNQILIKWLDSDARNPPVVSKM
Description: biochemical.

The target in series [5] is T1, sEH. Description: Enzyme kinetics analysis. In kind it is biochemical. Summed up:
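Recombinant human sEH (250 ng/mL) in 25 mM Tris–HCl, pH 7.0, with 0.1 mg/mL BSA, mixed with inhibitor in methanol, then PHOME substrate added at several concentrations. Product fluorescence was read at ex 330/em 465 nm. Initial velocities at each fixed inhibitor concentration were plotted double-reciprocally (Lineweaver–Burk) to assign inhibition mode and derive Ki. Triplicates in three independent experiments, mean ± SEM.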

In series [6] the test system is sEH. Conditions: derived from the leaves of Capsicum chinense; cited from earlier work.

In the case of `O=C(C=Cc1cc(O)c2c(c1)C(C(=O)NCCc1ccc(O)cc1)C(c1ccc(O)c(O)c1)O2)NCCc1ccc(O)cc1` (stereo not shown) [3,3′-demethyl-grossamide], the “anti-neuroinflammatory activities via TNF-α suppression” value in series [1] is listed as “exerted anti-neuroinflammatory activities”.
Consider `O=C(O)CCCCCCCCCCCNC(=O)NC12CC3CC(CC(C3)C1)C2` [AUDA, 12-(3-adamantane-1-yl-ureido)-dodecanoic acid], for which, in series [2], the water solubility result was “limited water solubility”. Moreover, the metabolic stability entry in series [3] is recorded as “metabolic instability”.
On sEH [4], `COc1cc([C@@H]2Oc3c(OC)cc(/C=C/C(=O)NCCc4ccc(O)cc4)cc3[C@H]2C(=O)NCCc2ccc(O)cc2)ccc1O` [Compound 5, grossamide] returned a half-inhibitory concentration (IC50) of 3300 ± 300 nM. The molecule further displayed a Ki on sEH [5] of 1500 nM. In addition, at sEH [5] (Lineweaver-Burk plots), the Inhibition type entry is recorded as “Competitive”.
Take `O=C(/C=C/c1ccc(O)cc1)NCCc1ccc(O)cc1` [N-trans-Coumaroyltyramine]: the “mode of inhibition against sEH” value in the series on sEH [6] is listed as “competitive inhibition”.
For `COc1cc(/C=C/C(=O)NCCc2ccc(O)cc2)ccc1O` [N-trans-feruloyltyramine], the “mode of inhibition against sEH” value in the series on sEH [6] is reported as “competitive inhibition”.
`COc1cc(/C=C(C(=O)NCCc2ccc(O)cc2)\C(=C/c2ccc(O)c(OC)c2)C(=O)NCCc2ccc(O)cc2)ccc1O` [cannabisin G]: the “anti-neuroinflammatory activities via TNF-α suppression” value in series [1] is “exerted anti-neuroinflammatory activities”.
As to coumaroyl-amino butanol glucopyranoside, the “anti-neuroinflammatory activities via TNF-α suppression” value in series [1] was “exerted anti-neuroinflammatory activities”.

The term IC50 denotes the point on the concentration scale where inhibition reaches its midpoint. For orientation: Ki means a measure of affinity in units of concentration, obtained from inhibition or displacement. A low value points to tighter binding.

(Values after publication PMC10559049 (Heliyon, 2023).)
